Experimental data published in ChEMBL document CHEMBL3351507, “11H-Pyrido[3',2':4,5]pyrrolo[3,2-c]cinnoline and pyrido[3',2':4,5]pyrrolo[1,2-c][1,2,3]benzotriazine: two new ring systems with antitumor activity” (2014).
The source made the active and inactive calls. No cut-off for these calls is given here.

What was measured:
U-251 = assay: Cytotoxicity against human U251 cells assessed as growth inhibition after 72 hrs by MTT assay; type: functional; details: U-251, 72 h
Summary of the method: (§1)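 NCI 60-cell-line panel screen. Compounds were tested at 5 concentrations in 10-fold dilution (10^-4 to 10^-8 M) across the full panel. GI50 was taken as the molar concentration giving 50% inhibition of net cell growth.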

Jurkat [1] = assay: Cytotoxicity against human Jurkat cells assessed as growth inhibition after 72 hrs by MTT assay; type: functional
Summary of the method: (§2)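 Cells were grown in medium with 10% heat-inactivated FBS plus penicillin/streptomycin: RPMI-1640 for Jurkat and CEM, DMEM for A-431, HAM's F12 for LoVo. The doxorubicin-resistant LoVo subclone was kept with 0.1 µg/mL doxorubicin. Cells were seeded at 5x10^3 per well and pre-incubated 24 h at 37 °C.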

[2] = target: T1, DNA topoisomerase 1 (Homo sapiens) (UniProt P11387); assay: Inhibition of human DNA topoisomerase 1-mediated relaxation of supercoiled pBR322 plasmid DNA at 5 to 100 uM after 30 mins by agarose gel electrophoresis relative to untreated control
T1 sequence (whole entry): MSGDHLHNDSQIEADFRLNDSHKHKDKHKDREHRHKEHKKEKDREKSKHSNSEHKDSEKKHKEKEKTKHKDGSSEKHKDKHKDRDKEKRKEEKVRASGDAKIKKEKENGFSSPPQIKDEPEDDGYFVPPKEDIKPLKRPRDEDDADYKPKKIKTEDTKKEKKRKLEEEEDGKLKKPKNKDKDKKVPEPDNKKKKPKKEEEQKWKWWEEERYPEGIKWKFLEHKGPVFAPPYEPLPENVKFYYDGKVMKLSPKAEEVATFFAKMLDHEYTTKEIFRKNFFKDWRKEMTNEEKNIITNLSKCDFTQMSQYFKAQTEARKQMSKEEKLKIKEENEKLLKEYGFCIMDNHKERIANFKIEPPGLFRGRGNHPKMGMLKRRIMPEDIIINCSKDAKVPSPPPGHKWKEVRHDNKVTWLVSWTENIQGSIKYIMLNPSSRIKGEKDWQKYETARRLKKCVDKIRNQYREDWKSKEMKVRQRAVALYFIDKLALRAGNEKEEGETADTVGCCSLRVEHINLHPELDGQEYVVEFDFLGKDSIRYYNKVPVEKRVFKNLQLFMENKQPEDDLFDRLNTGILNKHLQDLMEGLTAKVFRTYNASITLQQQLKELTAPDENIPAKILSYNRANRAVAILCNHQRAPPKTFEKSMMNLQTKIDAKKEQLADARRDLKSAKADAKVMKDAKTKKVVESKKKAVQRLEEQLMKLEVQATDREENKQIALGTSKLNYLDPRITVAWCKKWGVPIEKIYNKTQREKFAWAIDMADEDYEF
Summary of the method: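 Human topoisomerase I (10 units) was incubated with 0.250 µg supercoiled pBR322 and compound (5-100 µM) for 30 min at 37 °C. Buffer: 50 mM Tris-HCl pH 7.5, 50 mM KCl, 0.5 mM DTT, 10 mM MgCl2, 0.1 mM EDTA, 30 µg/mL BSA. Reactions were stopped with 1% SDS and proteinase K (50 µg/mL, 30 min). Samples ran on 0.8% agarose in TAE at 20 V overnight, then were post-stained with ethidium bromide.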

SN12C = assay: Cytotoxicity against human SN12C cells assessed as growth inhibition after 72 hrs by MTT assay; type: functional; summary of the method: as §1
K562 = assay: Cytotoxicity against human K562 cells assessed as growth inhibition after 72 hrs by MTT assay; type: functional; details: K562, 72 h
M14 = assay: Cytotoxicity against human M14 cells assessed as growth inhibition after 72 hrs by MTT assay; type: functional; details: M14, 72 h
CCRF-CEM [3] = assay: Resistance index, ratio of GI50 for human vinblastin-resistant CEM cells to GI50 for human CEM cells; type: functional
Summary of the method: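 CEMVbl-100 (vinblastine-selected CEM) was grown in RPMI-1640 with 0.1 µg/mL vinblastine. LoVoDoxo was grown in HAM's F12 with 0.1 µg/mL doxorubicin; parental CEM and LoVo were grown without drug. Media had 10% FBS. 5x10^3 cells were seeded, preincubated 24 h at 37 °C, then exposed 72 h to compound (DMSO <1%). Read-out was MTT; GI50 came from dose-response curves of ≥3 experiments. RI = GI50 resistant / GI50 parental.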

CCRF-CEM [4] = assay: Cytotoxicity against human CEM cells assessed as growth inhibition after 72 hrs by MTT assay; type: functional; summary of the method: as §2
SNB-19 = assay: Cytotoxicity against human SNB19 cells assessed as growth inhibition after 72 hrs by MTT assay; type: functional; details: SNB-19, 72 h; summary of the method: as §1
ACHN = assay: Cytotoxicity against human ACHN cells assessed as growth inhibition after 72 hrs by MTT assay; type: functional
NCI-H23 = assay: Cytotoxicity against human NCI-H23 cells assessed as growth inhibition after 72 hrs by MTT assay; type: functional; details: NCI-H23, 72 h
Jurkat [5] = assay: Cell cycle arrest in human Jurkat cells assessed as accumulation at G2/M phase at 0.25 uM after 24 hrs by propidium iodide staining-based flow cytometry (reference value: 21.9%); type: functional
SF-268 = assay: Cytotoxicity against human SF268 cells assessed as growth inhibition after 72 hrs by MTT assay; type: functional; details: SF-268, 72 h; summary of the method: as §1
Jurkat [6] = assay: Cell cycle arrest in human Jurkat cells assessed as accumulation at subG1 phase at 0.5 uM after 24 hrs by propidium iodide staining-based flow cytometry (reference value: 5.3%); type: functional
A-431 = assay: Cytotoxicity against human A431 cells assessed as growth inhibition after 72 hrs by MTT assay; type: functional; details: A-431, 72 h; summary of the method: as §2
[7] = Cytotoxicity against human HCT116 cells assessed as growth inhibition after 72 hrs by MTT assay; type: functional; details: HCT-116, 72 h
TK-10 = assay: Cytotoxicity against human TK10 cells assessed as growth inhibition after 72 hrs by MTT assay; type: functional; details: TK-10, 72 h; summary of the method: as §1
RPMI-8226 = assay: Cytotoxicity against human RPMI8226 cells assessed as growth inhibition after 72 hrs by MTT assay; type: functional; details: RPMI-8226, 72 h; summary of the method: as §1
LoVo = assay: Anticlonogenic activity against human LoVo cells assessed as inhibition of colony formation of cells incubated for 24 hrs followed by compound washout measured after 1 to 2 weeks by crystal violet staining-based assay; type: functional, cell-based
Summary of the method: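 LoVo cells were plated at 1000 per well in six-well plates and exposed to compound at different concentrations for 24 h. Medium was then replaced, with fresh medium every 2–3 days, until colonies formed (1–2 weeks). Colony number is given as a percentage of untreated cells (100%), as mean ± SEM of 3 independent experiments.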

[8] = Cytotoxicity against human UACC62 cells assessed as growth inhibition after 72 hrs by MTT assay; type: functional; details: UACC-62, 72 h; summary of the method: as §1
RXF 393 = assay: Cytotoxicity against human RXF393 cells assessed as growth inhibition after 72 hrs by MTT assay; type: functional; details: RXF 393, 72 h; summary of the method: as §1
[9] = Cytotoxicity against human OVCAR5 cells assessed as growth inhibition after 72 hrs by MTT assay; type: functional; details: OVCAR-5, 72 h; summary of the method: as §1
786-0 = assay: Cytotoxicity against human 786-0 cells assessed as growth inhibition after 72 hrs by MTT assay; type: functional; details: 786-0, 72 h

Structure (SMILES) | GI50 (U-251) [nM] | GI50 (Jurkat [1]) [nM] | Activity [2] | GI50 (SN12C) [nM] | GI50 (K562) [nM] | GI50 (M14) [nM] | Ratio (CCRF-CEM [3]) | GI50 (CCRF-CEM [4]) [nM] | GI50 (SNB-19) [nM] | GI50 (ACHN) [nM] | GI50 (NCI-H23) [nM] | Activity (Jurkat [5]) [%] | GI50 (SF-268) [nM] | GI50 [7] [nM] | GI50 (TK-10) [nM] | GI50 (RPMI-8226) [nM] | GI50 [8] [nM] | GI50 (RXF 393) [nM] | GI50 [9] [nM] | GI50 (786-0) [nM] | further results
COc1cc2nnn3c4ncccc4c(N=O)c3c2cc1OC | 600 | 200 | Active | 1800 | 210 | 1710 | 2.13 | 240 | 3840 | 250 | 2220 | 47.3 | 490 | 61 | 5260 | 110 | 2920 | 400 | 2690 | 230 | Activity (Jurkat [6]): 21.7%; GI50 (A-431): 1410 nM; inhibition (LoVo): Dose-dependent effect
COc1ccc2c(c1)nnn1c3ncccc3c(N=O)c21 | 720 | 90 | Active | 1400 | 110 | 1570 | 2 | 220 | 6280 | 94 | 5170 | 39.4 | 470 | 60 | 5080 | 260 | 850 | 310 | 8020 | 330 | Activity (Jurkat [6]): 39.1%; GI50 (A-431): 930 nM; inhibition (LoVo): Dose-dependent effect
COc1cc2nnc3c4cccnc4[nH]c3c2cc1OC | 920 | – | – | 2270 | 330 | 1790 | – | – | 2770 | 330 | 2340 | – | 540 | 130 | 2380 | 190 | 2490 | 710 | 2530 | 320 | –
O=Nc1c2cccnc2n2nnc3ccc(Cl)cc3c12 | 1270 | – | – | 1460 | 130 | 1190 | – | – | 3180 | 330 | 1170 | – | 1210 | 190 | 940 | 170 | 2360 | 560 | 1380 | 840 | –
COc1ccc2c(c1)nnc1c3cccnc3[nH]c21 | 930 | 90 | Active | 1630 | 220 | 1070 | 1.57 | 650 | 7610 | 200 | 5500 | 45.7 | 730 | 210 | 4520 | 730 | 910 | 660 | 5720 | 510 | Activity (Jurkat [6]): 39.8%; GI50 (A-431): 2350 nM; inhibition (LoVo): Dose-dependent effect
